In brackets after ≈: the same amount, converted by molar mass.
How the values were obtained:
Assay type in all cases: functional
Staphylococcus aureus [1] = test: Antibacterial activity against methicillin-sensitive Staphylococcus aureus 10-2 after 18 hrs by two fold serial dilution method; details: 10-2, 18 h
Method in brief: (§1)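 Agar two-fold serial dilution in melted Mueller-Hinton agar, final concentrations 128 down to 0.008 μg/mL. Plates inoculated with 10⁴ cfu and incubated at 35 °C for 18 h. MIC taken as the lowest concentration giving no visible growth on the plate.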

Enterococcus faecium [2] = test: Antibacterial activity against Enterococcus faecium 09-5 after 18 hrs by two fold serial dilution method; details: 09-5, 18 h; method in brief: as §1
Pseudomonas aeruginosa [3] = test: Antibacterial activity against Pseudomonas aeruginosa 10-1 after 18 hrs by two fold serial dilution method; details: 10-1, 18 h; method in brief: as §1
Staphylococcus aureus [4] = test: Antibacterial activity against methicillin-sensitive Staphylococcus aureus 10-3 after 18 hrs by two fold serial dilution method; details: 10-3, 18 h; method in brief: as §1
Enterococcus faecalis [5] = test: Antibacterial activity against Enterococcus faecalis 09-1 after 18 hrs by two fold serial dilution method; details: 09-1, 18 h; method in brief: as §1
Enterococcus faecalis [6] = test: Antibacterial activity against Enterococcus faecalis 09-2 after 18 hrs by two fold serial dilution method; details: 09-2, 18 h; method in brief: as §1
Escherichia coli [7] = test: Antibacterial activity against Escherichia coli ATCC 25922 after 18 hrs by two fold serial dilution method; details: ATCC 25922, 18 h; method in brief: as §1
Escherichia coli [8] = test: Antibacterial activity against Escherichia coli 09-1 after 18 hrs by two fold serial dilution method; details: 09-1, 18 h; method in brief: as §1
Staphylococcus aureus [9] = test: Antibacterial activity against methicillin-resistant Staphylococcus aureus 10-1 after 18 hrs by two fold serial dilution method; details: 10-1, 18 h
Method in brief: (§2)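 Agar two-fold serial dilution in melted Mueller-Hinton agar, 128 to 0.008 μg/mL. Plates inoculated with 10⁴ cfu, incubated 35 °C for 18 h. MIC taken as lowest concentration giving no visible growth on the plate.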

Staphylococcus aureus [10] = test: Antibacterial activity against Staphylococcus aureus ATCC 25923 after 18 hrs by two fold serial dilution method; details: ATCC 25923, 18 h; method in brief: as §1
Escherichia coli [11] = test: Antibacterial activity against Escherichia coli 09-2 after 18 hrs by two fold serial dilution method; details: 09-2, 18 h; method in brief: as §1
[12] = system: Staphylococcus epidermidis; test: Antibacterial activity against methicillin-resistant Staphylococcus epidermidis 10-2 after 18 hrs by two fold serial dilution method; details: 10-2, 18 h; method in brief: as §2
Escherichia coli [13] = test: Antibacterial activity against Escherichia coli 10-3 after 18 hrs by two fold serial dilution method; details: 10-3, 18 h; method in brief: as §1
Escherichia coli [14] = test: Antibacterial activity against Escherichia coli 09-3 after 18 hrs by two fold serial dilution method; details: 09-3, 18 h; method in brief: as §1
Escherichia coli [15] = test: Antibacterial activity against Escherichia coli 10-2 after 18 hrs by two fold serial dilution method; details: 10-2, 18 h; method in brief: as §1
Enterococcus faecium [16] = test: Antibacterial activity against Enterococcus faecium 09-3 after 18 hrs by two fold serial dilution method; details: 09-3, 18 h; method in brief: as §1
Streptococcus pneumoniae = test: Antibacterial activity against Streptococcus pneumoniae 10-1 after 18 hrs by two fold serial dilution method; details: 10-1, 18 h; method in brief: as §1
Staphylococcus aureus [17] = test: Antibacterial activity against methicillin-sensitive Staphylococcus aureus 10-4 after 18 hrs by two fold serial dilution method; details: 10-4, 18 h; method in brief: as §1
Pseudomonas aeruginosa [18] = test: Antibacterial activity against Pseudomonas aeruginosa 10-2 after 18 hrs by two fold serial dilution method; details: 10-2, 18 h; method in brief: as §1
Klebsiella pneumoniae [19] = test: Antibacterial activity against Klebsiella pneumoniae 10-3 after 18 hrs by two fold serial dilution method; details: 10-3, 18 h; method in brief: as §1
Pseudomonas aeruginosa [20] = test: Antibacterial activity against Pseudomonas aeruginosa ATCC 27853 after 18 hrs by two fold serial dilution method; details: ATCC 27853, 18 h; method in brief: as §1
[21] = system: Staphylococcus epidermidis; test: Antibacterial activity against methicillin-resistant Staphylococcus epidermidis 10-1 after 18 hrs by two fold serial dilution method; details: 10-1, 18 h; method in brief: as §2
Pseudomonas aeruginosa [22] = test: Antibacterial activity against Pseudomonas aeruginosa 10-3 after 18 hrs by two fold serial dilution method; details: 10-3, 18 h; method in brief: as §1
Staphylococcus aureus [23] = test: Antibacterial activity against methicillin-resistant Staphylococcus aureus 10-4 after 18 hrs by two fold serial dilution method; details: 10-4, 18 h; method in brief: as §2
[24] = system: Staphylococcus epidermidis; test: Antibacterial activity against methicillin-sensitive Staphylococcus epidermidis 10-2 after 18 hrs by two fold serial dilution method; details: 10-2, 18 h; method in brief: as §1
Enterococcus faecium [25] = test: Antibacterial activity against Enterococcus faecium 09-4 after 18 hrs by two fold serial dilution method; details: 09-4, 18 h; method in brief: as §1
Klebsiella pneumoniae [26] = test: Antibacterial activity against Klebsiella pneumoniae 09-2 after 18 hrs by two fold serial dilution method; details: 09-2, 18 h; method in brief: as §1
Enterococcus faecium [27] = test: Antibacterial activity against Enterococcus faecium 09-6 after 18 hrs by two fold serial dilution method; details: 09-6, 18 h; method in brief: as §1
Staphylococcus aureus [28] = test: Antibacterial activity against methicillin-sensitive Staphylococcus aureus 10-5 after 18 hrs by two fold serial dilution method; details: 10-5, 18 h; method in brief: as §1
Enterococcus faecium [29] = test: Antibacterial activity against Enterococcus faecium 09-2 after 18 hrs by two fold serial dilution method; details: 09-2, 18 h; method in brief: as §1
Staphylococcus aureus [30] = test: Antibacterial activity against methicillin-sensitive Staphylococcus aureus 10-1 after 18 hrs by two fold serial dilution method; details: 10-1, 18 h; method in brief: as §1
Staphylococcus aureus [31] = test: Antibacterial activity against methicillin-resistant Staphylococcus aureus 10-3 after 18 hrs by two fold serial dilution method; details: 10-3, 18 h; method in brief: as §2
Staphylococcus aureus [32] = test: Antibacterial activity against methicillin-resistant Staphylococcus aureus 10-2 after 18 hrs by two fold serial dilution method; details: 10-2, 18 h; method in brief: as §2
Enterococcus faecium [33] = test: Antibacterial activity against Enterococcus faecium 09-1 after 18 hrs by two fold serial dilution method; details: 09-1, 18 h; method in brief: as §1
[34] = system: Staphylococcus epidermidis; test: Antibacterial activity against methicillin-sensitive Staphylococcus epidermidis 10-1 after 18 hrs by two fold serial dilution method; details: 10-1, 18 h; method in brief: as §1
Staphylococcus aureus [35] = test: Antibacterial activity against methicillin-sensitive Staphylococcus aureus 10-6 after 18 hrs by two fold serial dilution method; details: 10-6, 18 h; method in brief: as §1
Klebsiella pneumoniae [36] = test: Antibacterial activity against Klebsiella pneumoniae 10-1 after 18 hrs by two fold serial dilution method; details: 10-1, 18 h; method in brief: as §1
Escherichia coli [37] = test: Antibacterial activity against Escherichia coli 10-1 after 18 hrs by two fold serial dilution method; details: 10-1, 18 h; method in brief: as §1
Klebsiella pneumoniae [38] = test: Antibacterial activity against Klebsiella pneumoniae 10-3 infected KM mouse systemic infection model assessed as decrease in mouse mortality administered orally twice after 1 and 4 hrs post infection measured up to 7 days; details: 10-3, po
Method in brief: (§3)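 Strains grown on MH agar at 35 °C for 18 h, suspended in gastric mucin. Male KM mice (19–21 g), groups of 10, infected intraperitoneally with 0.5 mL at 5–10× MLD. Four oral dose levels per drug at 1 and 4 h post infection. Mortality followed 7 days; ED50 with 95% confidence limits by Bliss method.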

[39] = system: Staphylococcus epidermidis; test: Antibacterial activity against methicillin-resistant Staphylococcus epidermidis 10-4 infected KM mouse systemic infection model assessed as decrease in mouse mortality administered orally twice after 1 and 4 hrs post infection measured up to 7 days; details: 10-4, po; method in brief: as §3
Pseudomonas aeruginosa [40] = test: Antibacterial activity against Pseudomonas aeruginosa 10-1 infected KM mouse systemic infection model assessed as decrease in mouse mortality administered orally twice after 1 and 4 hrs post infection measured up to 7 days; details: 10-1, po; method in brief: as §3
[41] = system: Staphylococcus epidermidis; test: Antibacterial activity against methicillin-resistant Staphylococcus epidermidis 10-4 after 18 hrs by two fold serial dilution method; details: 10-4, 18 h; method in brief: as §2
Staphylococcus aureus [42] = test: Antibacterial activity against methicillin-resistant Staphylococcus aureus 10-2 infected KM mouse systemic infection model assessed as decrease in mouse mortality administered orally twice after 1 and 4 hrs post infection measured up to 7 days; details: 10-2, po; method in brief: as §3
Escherichia coli [43] = test: Antibacterial activity against Escherichia coli 10-2 infected KM mouse systemic infection model assessed as decrease in mouse mortality administered orally twice after 1 and 4 hrs post infection measured up to 7 days; details: 10-2, po; method in brief: as §3

SMILES | MIC (Staphylococcus aureus [1]) [mg/L] | MIC (Enterococcus faecium [2]) [mg/L] | MIC (Pseudomonas aeruginosa [3]) [mg/L] | MIC (Staphylococcus aureus [4]) [mg/L] | MIC (Enterococcus faecalis [5]) [mg/L] | MIC (Enterococcus faecalis [6]) [mg/L] | MIC (Staphylococcus aureus [9]) [mg/L] | MIC (Staphylococcus aureus [10]) [mg/L] | MIC [12] [mg/L] | MIC (Escherichia coli [14]) [mg/L] | MIC (Enterococcus faecium [16]) [mg/L] | MIC (Streptococcus pneumoniae) [mg/L] | MIC (Staphylococcus aureus [17]) [mg/L] | MIC (Pseudomonas aeruginosa [18]) [mg/L] | MIC (Klebsiella pneumoniae [19]) [mg/L] | MIC [21] [mg/L] | MIC (Staphylococcus aureus [23]) [mg/L] | MIC [24] [mg/L] | MIC (Enterococcus faecium [25]) [mg/L] | MIC (Klebsiella pneumoniae [26]) [mg/L] | also measured
NCC1CN(c2nc3c(cc2F)c(=O)c(C(=O)O)cn3-c2ccc(F)cc2F)C/C1=N\OC(F)F (racemic) | 1 (≈ 2.01 µM) | 32 (≈ 64.3 µM) | 1 (≈ 2.01 µM) | 0.015 (≈ 0.0302 µM) | 8 (≈ 16.1 µM) | 16 (≈ 32.2 µM) | 16 (≈ 32.2 µM) | 0.008 (≈ 0.0161 µM) | 1 (≈ 2.01 µM) | 64 (≈ 129 µM) | 16 (≈ 32.2 µM) | 0.06 (≈ 0.121 µM) | 0.008 (≈ 0.0161 µM) | 128 (≈ 257 µM) | 2 (≈ 4.02 µM) | 2 (≈ 4.02 µM) | 16 (≈ 32.2 µM) | 64 (≈ 129 µM) | 0.125 (≈ 0.251 µM) | 64 (≈ 129 µM) | MIC (Escherichia coli [7]): 0.008 mg/L (≈ 0.0161 µM); MIC (Escherichia coli [8]): 32 mg/L (≈ 64.3 µM); MIC (Escherichia coli [11]): > 128 mg/L; MIC (Escherichia coli [13]): 8 mg/L (≈ 16.1 µM); MIC (Escherichia coli [15]): 4 mg/L (≈ 8.04 µM); MIC (Pseudomonas aeruginosa [20]): 4 mg/L (≈ 8.04 µM); MIC (Pseudomonas aeruginosa [22]): 8 mg/L (≈ 16.1 µM); MIC (Enterococcus faecium [27]): 0.125 mg/L (≈ 0.251 µM); MIC (Staphylococcus aureus [28]): 0.015 mg/L (≈ 0.0302 µM); MIC (Enterococcus faecium [29]): 32 mg/L (≈ 64.3 µM); MIC (Staphylococcus aureus [30]): 0.03 mg/L (≈ 0.0603 µM); MIC (Staphylococcus aureus [31]): 16 mg/L (≈ 32.2 µM); MIC (Staphylococcus aureus [32]): 4 mg/L (≈ 8.04 µM); MIC (Enterococcus faecium [33]): 32 mg/L (≈ 64.3 µM); MIC [34]: 32 mg/L (≈ 64.3 µM); MIC (Staphylococcus aureus [35]): 0.015 mg/L (≈ 0.0302 µM); MIC (Klebsiella pneumoniae [36]): 0.25 mg/L (≈ 0.503 µM); MIC (Escherichia coli [37]): > 128 mg/L
O=C(O)c1cn(C2CC2)c2cc(N3CCNCC3)c(F)cc2c1=O [CIPROFLOXACIN] | 64 (≈ 193 µM) | 64 (≈ 193 µM) | 0.06 (≈ 0.181 µM) | 0.06 (≈ 0.181 µM) | 64 (≈ 193 µM) | 64 (≈ 193 µM) | > 128 | 0.25 (≈ 0.754 µM) | 8 (≈ 24.1 µM) | 64 (≈ 193 µM) | 128 (≈ 386 µM) | 0.03 (≈ 0.0905 µM) | 0.06 (≈ 0.181 µM) | > 128 | 0.25 (≈ 0.754 µM) | 16 (≈ 48.3 µM) | > 128 | 64 (≈ 193 µM) | 0.5 (≈ 1.51 µM) | 32 (≈ 96.6 µM) | ED50 (Klebsiella pneumoniae [38]): 87.5 mg/kg; ED50 [39]: 24.5 mg/kg; ED50 (Pseudomonas aeruginosa [40]): 111 mg/kg; MIC [41]: 8 mg/L (≈ 24.1 µM); ED50 (Staphylococcus aureus [42]): 15.9 mg/kg; ED50 (Escherichia coli [43]): 4 mg/kg; MIC (Enterococcus faecium [27]): 0.5 mg/L (≈ 1.51 µM); MIC (Staphylococcus aureus [28]): 0.03 mg/L (≈ 0.0905 µM); MIC (Enterococcus faecium [29]): > 128 mg/L; MIC (Staphylococcus aureus [30]): 0.015 mg/L (≈ 0.0453 µM); MIC (Staphylococcus aureus [31]): > 128 mg/L; MIC (Enterococcus faecium [33]): > 128 mg/L; MIC [34]: 8 mg/L (≈ 24.1 µM); MIC (Klebsiella pneumoniae [36]): 0.06 mg/L (≈ 0.181 µM)
